According to ChEMBL document CHEMBL4138145, “Cyclic Cystine-Bridged Peptides from the Marine Sponge Clathria basilana Induce Apoptosis in Tumor Cells and Depolarize the Bacterial Cytoplasmic Membrane” (J Nat Prod, 2017):
Values after ≈ are worked out from the molar mass of the structure shown. Active and inactive are the calls of the source. The calls are words filed in the database; no cut-off is given here. Where a SMILES comes first, the peptide text is derived from it. Bridges are numbered along the chain shown (N, C = ends). The star is where a group is joined. X1 = CC(C)[C@H](C)C(=O)*; X2 = C(=C\c1ccccc1)/N*

Key:
[1] = system: Bacillus subtilis; experiment: Induction of DNA damage in Bacillus subtilis isolate 1S34 assessed as increase in yorB promoter activity at 5 ug after 14 to 18 hrs by beta-galactosidase reporter gene assay; type: functional, organism-based
Outline: (§1)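 Agar-based β-galactosidase promoter-reporter assay. B. subtilis 1S34 grown to stationary phase in LB with spectinomycin 50 μg/mL, then set at 3 × 10^7 CFU/mL in LB soft agar (0.7%) containing X-Gal 150 μg/mL. Test compounds spotted at 20 nmol; reference antibiotics given on paper discs (5–30 μg). Plates read for promoter induction after 14–18 h at 30 °C.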

[2] = system: Bacillus subtilis; experiment: Induction of cell envelope stress in Bacillus subtilis isolate 1S34 assessed as increase in liaI promoter activity at 5 ug after 14 to 18 hrs by beta-galactosidase reporter gene assay; type: functional, organism-based; outline: as §1
[3] = system: Bacillus subtilis; experiment: Induction of cell envelope stress in Bacillus subtilis isolate 1S34 assessed as increase in ypuA promoter activity at 5 ug after 14 to 18 hrs by beta-galactosidase reporter gene assay; type: functional, organism-based; outline: as §1
[4] = system: Bacillus subtilis; experiment: Induction of RNA damage in Bacillus subtilis isolate 1S34 assessed as increase in helD promoter activity at 5 ug after 14 to 18 hrs by beta-galactosidase reporter gene assay; type: functional, organism-based; outline: as §1
[5] = system: Bacillus subtilis; experiment: Induction of translation arrest in Bacillus subtilis isolate 1S34 assessed as increase in bmrC promoter activity at 5 ug after 14 to 18 hrs by beta-galactosidase reporter gene assay; type: functional, organism-based
[6] = system: Ramos; experiment: Induction of apoptosis in human Ramos cells assessed as maximum activation of caspase 3 at 1 uM using Ac-DEVD-AMC as substrate measured after 6 to 7 hrs by immuno blot analysis; type: functional, cell-based
[7] = system: Ramos; experiment: Induction of apoptosis in human Ramos cells assessed as maximum activation of caspase 3 at 10 uM using Ac-DEVD-AMC as substrate measured after 6 to 7 hrs by immuno blot analysis; type: functional, cell-based
[8] = system: Bacillus subtilis; experiment: Induction of cell envelope stress in Bacillus subtilis isolate 1S34 assessed as increase in liaI promoter activity at 20 nmol after 14 to 18 hrs by beta-galactosidase reporter gene assay; type: functional, organism-based; outline: as §1
[9] = species: Homo sapiens; experiment: Induction of apoptosis in human Jurkat 16 cells assessed as activation of caspase 3 at 10 uM using Ac-DEVD-AMC as substrate measured up to 4 hrs by immuno blot analysis; type: functional, cell-based
[10] = species: Homo sapiens; experiment: Induction of apoptosis in human Jurkat 16 cells assessed as increase in PARP cleavage at 10 uM measured up to 4 to 8 hrs by immuno blot analysis; type: functional, cell-based
[11] = system: Staphylococcus aureus; experiment: Disruption of inner membrane potential in Staphylococcus aureus NCTC 8325 at 0.2 uM measured after 30 to 60 mins by DiOC2(3) dye based fluorescence assay; type: functional, organism-based
Outline: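 S. aureus NCTC 8325 grown to exponential phase in LB, resuspended in PBS at OD600 0.5, and loaded with 30 μM DiOC2(3) for 15 min before compound addition. Fluorescence read 30 and 60 min later: excitation 485 nm, emission 530 nm (green) and 630 nm (red). Controls were CCCP 5 μM and DMSO. Two runs on different days with independent cultures.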

[12] = system: Ramos; experiment: Cytotoxicity against human Ramos cells assessed as reduction in cell viability after 24 hrs by MTT assay; type: functional, cell-based
Outline: (§2)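 Suspension cells at 5 × 10^5 cells/mL, exposed 24 h to varying compound concentrations; 0.1% v/v DMSO as negative control. MTT added to 1 mg/mL final for 60 min, cells pelleted, formazan extracted in DMSO for 25 min at rt, A570 read with 650 nm reference. Viability relative to DMSO set at 100%; IC50 from fitted curves.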

[13] = system: Bacillus subtilis; experiment: Induction of cell envelope stress in Bacillus subtilis isolate 1S34 assessed as increase in ypuA promoter activity at 20 nmol after 14 to 18 hrs by beta-galactosidase reporter gene assay; type: functional, organism-based; outline: as §1
[14] = system: Ramos; experiment: Induction of apoptosis in human Ramos cells assessed as PARP cleavage at 10 uM cotreated with pan-caspase inhibitor QVD-OPh measured after 2 to 8 hrs by Western blot analysis; type: functional, cell-based
Outline: (§3)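 Ramos cells were exposed for 2–8 h with or without Q-VD-OPh 10 μM; staurosporine 2.5 μM served as positive control. Cells were lysed in Tris/Triton buffer with phosphatase and protease inhibitors. Then 25 μg protein was run on 10% SDS-PAGE and blotted to PVDF for PARP cleavage, with β-actin as loading control.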

[15] = system: A2780; experiment: Cytotoxicity against human A2780 cells assessed as reduction in cell viability after 72 hrs by MTT assay; type: functional, cell-based; conditions: A2780, 72 h
Outline: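 A2780 ovarian carcinoma cells were grown in RPMI-1640 with 10% FBS, penicillin and streptomycin, about 9000 cells/well, preincubated overnight. Increasing compound concentrations were applied for 72 h, then MTT was added. Absorbance read at 544 nm minus the 690 nm reference.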

[16] = system: Pseudomonas aeruginosa; experiment: Antimicrobial activity against Pseudomonas aeruginosa after 16 to 20 hrs by broth micro dilution method; type: functional, organism-based
Outline: (§4)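 Broth microdilution per CLSI in cation-adjusted Mueller-Hinton broth. Inoculum made by direct colony suspension, 5 × 10^5 CFU/mL final, added to serial 2-fold compound dilutions. Plates kept 16–20 h at 37 °C in ambient air. MIC is the lowest concentration with no visible growth. Strains are ATCC CLSI quality-control strains; A. baumannii 09987 is a Bonn clinical isolate.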

[17] = system: Ramos; experiment: Induction of apoptosis in human Ramos cells assessed as activation of caspase 3 at 1 uM using Ac-DEVD-AMC as substrate measured up to 4 hrs by immuno blot analysis; type: functional, cell-based
[18] = system: Klebsiella pneumoniae; experiment: Antimicrobial activity against Klebsiella pneumoniae after 16 to 20 hrs by broth micro dilution method; type: functional, organism-based; outline: as §4
[19] = species: Homo sapiens; experiment: Induction of apoptosis in human Jurkat 16 cells assessed as activation of caspase 3 at 1 uM using Ac-DEVD-AMC as substrate measured up to 4 hrs by […]; type: functional, cell-based
[20] = species: Homo sapiens; experiment: Induction of apoptosis in human Jurkat 16 cells assessed as maximum activation of caspase 3 at 10 uM using Ac-DEVD-AMC as substrate measured after 6 to 7 hrs by immuno blot analysis; type: functional, cell-based
[21] = system: Bacillus subtilis; experiment: Induction of RNA damage in Bacillus subtilis isolate 1S34 assessed as increase in helD promoter activity at 20 nmol after 14 to 18 hrs by beta-galactosidase reporter gene assay; type: functional, organism-based; outline: as §1
[22] = system: Acinetobacter baumannii; experiment: Antimicrobial activity against Acinetobacter baumannii isolate 09987 after 16 to 20 hrs by broth micro dilution method; type: functional, organism-based; outline: as §4
[23] = system: Bacillus subtilis; experiment: Induction of translation arrest in Bacillus subtilis isolate 1S34 assessed as increase in bmrC promoter activity at 20 nmol after 14 to 18 hrs by beta-galactosidase reporter gene assay; type: functional, organism-based
[24] = system: Enterococcus faecium; experiment: Antimicrobial activity against vancomycin-resistant Enterococcus faecium isolate BM 4147-1 after 16 to 20 hrs by broth micro dilution method; type: functional
[25] = system: NOMO-1; experiment: Cytotoxicity against human NOMO1 cells assessed as reduction in cell viability after 24 hrs by MTT assay; type: functional, cell-based; conditions: NOMO-1, 24 h; outline: as §2
[26] = system: HL-60; experiment: Cytotoxicity against human HL60 cells assessed as reduction in cell viability after 24 hrs by MTT assay; type: functional, cell-based; conditions: HL-60, 24 h; outline: as §2
[27] = Cytotoxicity against human Jurkat 16 cells assessed as reduction in cell viability after 24 hrs by MTT assay; type: functional, cell-based; outline: as §2
[28] = system: Klebsiella aerogenes; experiment: Antimicrobial activity against Enterobacter aerogenes after 16 to 20 hrs by broth micro dilution method; type: functional, organism-based; outline: as §4
[29] = species: Homo sapiens; experiment: Induction of apoptosis in human Jurkat 16 cells assessed as maximum activation of caspase 3 at 1 uM using Ac-DEVD-AMC as substrate measured after 6 to 7 hrs by immuno blot analysis; type: functional, cell-based
[30] = system: Bacillus subtilis; experiment: Induction of DNA damage in Bacillus subtilis isolate 1S34 assessed as increase in yorB promoter activity at 20 nmol after 14 to 18 hrs by beta-galactosidase reporter gene assay; type: functional, organism-based; outline: as §1
[31] = system: Ramos; experiment: Induction of apoptosis in human Ramos cells assessed as activation of caspase 3 at 10 uM using Ac-DEVD-AMC as substrate measured up to 4 hrs by immuno blot analysis; type: functional, cell-based
[32] = system: Escherichia coli; experiment: Antimicrobial activity against Escherichia coli after 16 to 20 hrs by broth micro dilution method; type: functional, organism-based; outline: as §4
[33] = system: Staphylococcus aureus; experiment: Antimicrobial activity against Staphylococcus aureus after 16 to 20 hrs by broth micro dilution method; type: functional; outline: as §4
[34] = system: MEF; experiment: Inhibition of autophagy in mouse MEF expressing mCitrine-hLC3B assessed as reduction in amino acid starvation-induced degradation of LC3 at 10 uM after 4 hrs by flow cytometry; type: functional, cell-based
Outline: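 MEFs stably expressing mCitrine-hLC3B were held 4 h in full medium or EBSS starvation medium with 10 μM compound; bafilomycin A1 10 nM was the inhibition control. Cells were trypsinized, washed and read by flow cytometry for median mCitrine fluorescence. Values normalized to DMSO-treated full-medium cells; mean ± SD of 3 independent analyses; Student's t test.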

[35] = system: Mycobacterium tuberculosis; experiment: Antimicrobial activity against Mycobacterium tuberculosis H37Rv up to 100 uM after 5 days by resazurin dye based assay; type: functional, organism-based
Outline: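 M. tuberculosis H37Rv was grown aerobically at 37 °C in Middlebrook 7H9 with ADS enrichment, 0.5% glycerol and 0.05% tyloxapol, then precultured to log phase (OD600 0.5−1). Cells were seeded at 1 × 10^5 per well on 2-fold dilutions over 100−0.78 μM and held 5 days at 37 °C. Resazurin was added for 16 h at ambient temperature, then cells were formalin-fixed and fluorescence read (ex 540, em 590 nm). Growth is relative to rifampicin (0%) and DMSO (100%).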

[36] = system: Ramos; experiment: Induction of apoptosis in human Ramos cells assessed as increase in PARP cleavage at 10 uM measured up to 4 to 8 hrs by immuno blot analysis; type: functional, cell-based; outline: as §3

O=C(O)c1cn(C2CC2)c2cc(N3CCNCC3)c(F)cc2c1=O
Activity [1]: Active
Activity [2]: Active
Activity [3]: Active
Activity [4]: Active
Activity [5]: Active

CC[C@H](C)[C@@H]1NC(=O)[C@@H](NC(=O)[C@@H](C)C(C)C)CSSC[C@@H](C(=O)N/C=C/c2ccccc2)NC(=O)[C@H]([C@@H](C)CC)NC(=O)[C@H]([C@@H](C)CC)NC(=O)[C@H]([C@@H](C)CC)NC1=O (X1-CIIIIC-X2; disulfide 1-6)
Activity [6]: inactive
Activity [7]: Active
Activity [8]: Active
Activity [9]: Active
Activity [10]: Active
Activity [11]: Active
IC50 [12]: 5.9 µM
Activity [13]: Active
Activity [14]: inactive
IC50 [15]: 2.6 µM
Activity [16]: inactive
Activity [17]: inactive
Activity [18]: inactive
Activity [19]: inactive
Activity [20]: Active
Activity [21]: inactive
Activity [22]: inactive
Activity [23]: inactive
MIC [24]: 12 µM (≈ 10.5 µg/mL)
IC50 [25]: 10 µM
IC50 [26]: 28 µM
IC50 [27]: 4.6 µM
Activity [28]: inactive
Activity [29]: inactive
Activity [30]: inactive
Activity [31]: Active
Activity [32]: inactive
MIC [33]: 6.2 µM (≈ 5.42 µg/mL)
inhibition [34]: inactive
Activity [35]: inactive
Activity [36]: Active
